Assay results from ChEMBL document CHEMBL1150250, “New R/S-3,4-dihydro-2,2-dimethyl-6-halo-4-(phenylaminothiocarbonylamino)-2H-1-benzopyrans structurally related to (+/-)-cromakalim as tissue-selective pancreatic beta-cell K(ATP) channel openers” (Bioorg Med Chem, 2008).
pEC50, pIC50: −log10 of the molar value. The source made the active and inactive calls. The calls are words filed in the database; no cut-off is given here.

Experiments:
[1] = Inhibition of glucose-induced insulin secretion in Wistar rat pancreatic beta islets assessed as residual insulin secretion at 10 uM relative to control; format: functional
Aorta [2] = assay: Myorelaxant activity in potassium depolarized Wistar rat aorta rings assessed as relaxation of KCl-induced contraction; format: functional, tissue-based
How it was run: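 Thoracic aorta rings (3–4 mm) from adult fed Wistar rats were equilibrated for 60 min, then contracted with 30 mM KCl. Drug was added cumulatively up to maximal relaxation or 300 µM, and isometric tension was recorded. Relaxation was expressed as % of the KCl contraction. EC50 (50% inhibition of the KCl plateau) was derived from dose–response curves. Values are mean ± SEM (n).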

Aorta [3] = assay: Ratio of IC50 for glucose-induced insulin secretion in Wistar rat pancreatic beta islets to EC50 for myorelaxant activity in Wistar rat aorta rings; format: functional
How it was run: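 Selectivity ratio: the estimated IC50 for inhibition of 16.7 mM glucose-induced insulin release from incubated islets, divided by the EC50 for relaxing 30 mM KCl-contracted rat aortic rings.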

[4] = Inhibition of glucose-induced insulin secretion in Wistar rat pancreatic beta islets assessed as residual insulin secretion at 1 uM relative to control; format: functional
[5] = Inhibition of glucose-induced insulin secretion in Wistar rat pancreatic beta islets assessed as residual insulin secretion relative to control; format: functional
How it was run: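 Groups of 10 islets from adult fed Wistar rats were preincubated for 30 min at 37 °C in bicarbonate salt medium with 2.8 mM glucose and 0.5% albumin, gassed with O2/CO2. They were then incubated for 90 min in the same medium with 16.7 mM glucose plus drug. Insulin was measured by radioimmunoassay and expressed as % of drug-free 16.7 mM glucose control. Values are mean ± SEM (n).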

[6] = Activation of KATP channel assessed as reduction of glucose-induced rise in cytosolic calcium concentration in Wistar rat pancreatic beta islets at 10 uM by calcium fluorimetry
How it was run: (§1)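 Dispersed rat islet cells were cultured for 72 h on coverslips, then loaded with fura-2 AM (2 µmol/L) for 1 h. Cells were perifused in bicarbonate salt medium with 2.8 mM glucose, gassed with O2/CO2. The rise in [Ca2+]i was evoked by 20 mM glucose or by 50 mM KCl, with NaCl lowered to keep osmolarity constant. Drug was 10 µM. Dual-excitation (340/380 nm, emission 510 nm) ratio F340/F380 was recorded in single cells, on different cell populations.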

[7] = Activation of KATP channel assessed as reduction of KCl-induced rise in calcium concentration in Wistar rat pancreatic beta islets at 10 uM by calcium fluorimetry; how it was run: as §1
[8] = Activation of KATP channel assessed as increase in rate of [86Rb] fractional outflow in perfused Wistar rat pancreatic beta islets at 10 uM
How it was run: (§2)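 Islets from adult fed Wistar rats, in groups of 100, were loaded for 60 min at 37 °C in medium with 16.7 mM glucose plus either 86Rb (0.15–0.25 mmol/L) or 45Ca (0.02–0.04 mmol/L). They were washed three times and then perifused at 1.0 mL/min. Effluent was collected each minute from min 31 to 90. Outflow was expressed as fractional outflow rate (% of instantaneous islet content per min). Insulin in the effluent was measured by radioimmunoassay against a rat insulin standard.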

[9] = Activation of KATP channel assessed as increase in rate of [86Rb] fractional outflow in perfused Wistar rat pancreatic beta islets in presence of glibenclamide at 10 uM; how it was run: as §2
[10] = Activation of KATP channel assessed as increase in rate of [45Ca] fractional outflow in perfused Wistar rat pancreatic beta islets at 10 uM; how it was run: as §2
[11] = Activation of KATP channel assessed as increase in rate of [45Ca] fractional outflow in perfused Wistar rat pancreatic beta islets at 10 uM in absence of extracellular calcium; how it was run: as §2
[12] = Activation of KATP channel assessed as insulin release in perfused Wistar rat pancreatic beta islets at 10 uM; how it was run: as §2

SMILES	Activity [1] [%]	pEC50 (Aorta [2])	other results
Cc1cccc(NC(=S)NC2CC(C)(C)Oc3ccc(Cl)cc32)c1 (centres undefined)	43	3.86	–
CC1(C)CC(NC(=S)Nc2cccc(Cl)c2)c2cc(Cl)ccc2O1 (centres undefined)	16.2	< 5.00	Ratio IC50/EC50 (Aorta [3]): <0.31; Activity [4]: 89.5%; pIC50 [5]: 5.51
COc1cccc(NC(=S)NC2CC(C)(C)Oc3ccc(Cl)cc32)c1 (centres undefined)	34.3	5.54	–
CC1(C)CC(NC(=S)Nc2ccccc2Cl)c2cc(F)ccc2O1 (centres undefined)	81.3	4.61	–
COc1ccc(NC(=S)NC2CC(C)(C)Oc3ccc(Br)cc32)cc1 (centres undefined)	53.1	< 5.00	–
CC1(C)CC(NC(=S)Nc2ccc(Cl)cc2)c2cc(Cl)ccc2O1 (centres undefined)	8.9	< 5.00	Ratio IC50/EC50 (Aorta [3]): <0.27; Activity [4]: 87.9%; pIC50 [5]: 5.56
COc1ccccc1NC(=S)NC1CC(C)(C)Oc2ccc(Cl)cc21 (centres undefined)	76.8	5.26	–
COc1ccc(NC(=S)NC2CC(C)(C)Oc3ccc(Cl)cc32)cc1 (centres undefined)	50.4	4.90	–
Cc1ccc(NC(=S)NC2CC(C)(C)Oc3ccc(Cl)cc32)cc1 (centres undefined)	32.8	< 4.52	–
CC1(C)CC(NC(=S)Nc2ccccc2)c2cc(Br)ccc2O1 (centres undefined)	32.8	4.29	–
COc1ccccc1NC(=S)NC1CC(C)(C)Oc2ccc(Br)cc21 (centres undefined)	65.1	< 5.00	–
COc1cccc(NC(=S)NC2CC(C)(C)Oc3ccc(Br)cc32)c1 (centres undefined)	36.6	< 5.00	–
CC1(C)CC(NC(=S)Nc2ccccc2Cl)c2cc(Br)ccc2O1 (centres undefined)	57.5	5.19	–
COc1ccccc1NC(=S)NC1CC(C)(C)Oc2ccc(F)cc21 (centres undefined)	82.9	< 5.00	–
Cc1ccccc1NC(=S)NC1CC(C)(C)Oc2ccc(Cl)cc21 (centres undefined)	69	< 4.52	–
CC1(C)CC(NC(=S)Nc2ccccc2Cl)c2cc(Cl)ccc2O1 (centres undefined)	68.2	5.49	–
CC1(C)Oc2ccc(C#N)cc2C(N2CCCC2=O)C1O (racemic) [CROMAKALIM]	94.4	6.89	Ratio IC50/EC50 (Aorta [3]): >770; Activity [4]: 95.3%; pIC50 [5]: < 4.00

SMILES	Activity [1] [%]	pEC50 (Aorta [2])	other results
Cc1ccc(NC(=S)NC2CC(C)(C)Oc3ccc(Br)cc32)cc1 (centres undefined)	52.2	< 4.52	–
CC1(C)CC(NC(=S)Nc2ccccc2)c2cc(F)ccc2O1 (centres undefined)	63.2	5.12	–
Cc1ccccc1NC(=S)NC1CC(C)(C)Oc2ccc(Br)cc21 (centres undefined)	57	< 4.52	–
CC(C)NC1=NS(=O)(=O)c2cc(Cl)ccc2N1	4.9	4.44	Ratio IC50/EC50 (Aorta [3]): 0.02; Activity [4]: 36.2%; pIC50 [5]: 6.14
Cc1cccc(NC(=S)NC2CC(C)(C)Oc3ccc(Br)cc32)c1 (centres undefined)	37.2	< 4.52	–
COc1cccc(NC(=S)NC2CC(C)(C)Oc3ccc(F)cc32)c1 (centres undefined)	52	5.21	–
CC1(C)CC(NC(=S)Nc2ccc(Cl)cc2)c2cc(Br)ccc2O1 (centres undefined)	12.2	< 5.00	Activity [6]: Active; Activity [7]: inactive; Activity [8]: Active; Ratio IC50/EC50 (Aorta [3]): <0.22; Activity [4]: 75.7%; Activity [9]: inactive; pIC50 [5]: 5.65
Cc1ccccc1NC(=S)NC1CC(C)(C)Oc2ccc(F)cc21 (centres undefined)	69.8	4.95	–
CC1(C)CC(NC(=S)Nc2cccc(Cl)c2)c2cc(Br)ccc2O1 (centres undefined)	23	< 5.00	Ratio IC50/EC50 (Aorta [3]): <0.25; Activity [4]: 74.6%; pIC50 [5]: 5.59
COc1ccc(NC(=S)NC2CC(C)(C)Oc3ccc(F)cc32)cc1 (centres undefined)	73.8	4.67	–
CC1(C)CC(NC(=S)Nc2ccc(Cl)cc2)c2cc(F)ccc2O1 (centres undefined)	10.5	< 5.00	Activity [6]: Active; Activity [7]: inactive; Activity [10]: Active; Activity [8]: Active; Ratio IC50/EC50 (Aorta [3]): <0.23; Activity [4]: 77.5%; Activity [11]: inactive; Activity [9]: inactive; pIC50 [5]: 5.64; Activity [12]: Active
Cc1ccc(NC(=S)NC2CC(C)(C)Oc3ccc(F)cc32)cc1 (centres undefined)	60.2	< 4.52	–
CC1=Nc2ccc(Cl)cc2S(=O)(=O)N1 [DIAZOXIDE]	73.9	–	Ratio IC50/EC50 (Aorta [3]): 1.01; Activity [4]: 87.5%
CC1(C)CC(NC(=S)Nc2ccccc2)c2cc(Cl)ccc2O1 (centres undefined)	46.6	4.95	–
Cc1cccc(NC(=S)NC2CC(C)(C)Oc3ccc(F)cc32)c1 (centres undefined)	53.1	5.14	–
CC1(C)CC(NC(=S)Nc2cccc(Cl)c2)c2cc(F)ccc2O1 (centres undefined)	18	< 5.00	Ratio IC50/EC50 (Aorta [3]): <0.32; Activity [4]: 90.2%; pIC50 [5]: 5.49
CC(N/C(=N\C#N)Nc1ccncc1)C(C)(C)C (racemic) [PINACIDIL ANHYDROUS]	–	6.46	pIC50 [5]: < 4.00
